Experimental data: PubChem BioAssay
Calls of active or inactive are those of the source.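 Rule for the calls: active = duplicate-averaged activation above buffer control mean plus 5 SD of those controls; inactive = the rest.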

Assay: nonspecific flux increase, KCNQ1-free cells – parental CHO cells, counter-screen for KCNQ1 potentiator project (AID 493006);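 for activation: fluorescence ratio of max minus min over baseline after K+ and Tl+ depolarization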
Settings: parental CHO-K1 cells, FluxOR thallium flux, at 10 µM; stronger effect = higher value
Summary of the method: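 Benchmarks – buffer and R-L3 controls · Assay system – untransfected host CHO-K1 cells with FluxOR thallium dye · Measure – fluorescence change ratio scaled 0% buffer, 100% R-L3 · Technique – kinetic thallium-flux fluorescence · Timing – overnight 37 °C plating, 90 min RT dye, 20 min compound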

Compound	outcome	activation
N#Cc1cn(CC(=O)NCC2CCCO2)c2ccccc12 (centres undefined)	inactive	–
CSc1nc(C)c2c(n1)N(c1ccc(C(C)C)cc1)CC2	inactive	–
Cc1cc(C(=O)N/N=C/C=C/c2ccc3c(c2)OCO3)n[nH]1	inactive	–
CC(C)(C)c1cc(C(=O)NNC(=O)c2ccc(Cl)cc2)no1	–	200% (active)
Cc1ccc(/C=C/C(=O)C2C(=O)c3ccccc3C2=O)cc1	–	227% (active)
COc1ccc(OCc2cc(C(=O)N(C)CC3CCCCO3)no2)c(Cl)c1 (centres undefined)	inactive	–
Oc1[nH]c2ccc(Br)cc2c1N=NC(=S)Nc1ccc(F)cc1	inactive	–
CC(C)CSC1=NSC2=NC(=O)/C(=C\c3ccccc3)C(=N)N12	–	198% (active)
Oc1c(Br)cc(Br)cc1/C=N/c1nc2c(s1)CCCC2	–	186% (active)
CC(C)C(NC(=O)Nc1ccccc1)C(=O)Nc1cccc(S(=O)(=O)N(C)C)c1 (centres undefined)	–	232% (active)
O=c1c2cc(Br)ccc2nc(-c2ccccc2)n1O	–	366% (active)
O=C(CSc1nc2ccccc2[nH]1)N/N=C/c1ccncc1	inactive	–
CCOC(=O)c1ccc(Nc2nc(N3CCOCC3)nc(N3CCOCC3)n2)cc1	inactive	–
CN(C)CCCC1(O)c2ccccc2C=Cc2ccccc21	–	139% (active)
O=C(Nc1cc([N+](=O)[O-])ccc1N1CCCC1)c1cccs1	inactive	–
Oc1oc(-c2cccc3ccccc23)nc1/C=N/c1nccs1	inactive	–
COn1c(SCc2ccc(C)cc2C)nc2ccccc2c1=O	inactive	–
Cc1ccc(OCC(=O)NC(=S)Nc2ccc(Br)cn2)cc1	inactive	–
Cc1ccccc1NC1=NC(=S)N(c2ccccc2)C12CCCCC2	–	176% (active)
